# In the library only some 3.5% were active in any assay of this set; here they are far more common.
# MrgX1 antag: antagonists of human MrgX1 receptor, primary screen, HEK293 cells, Fluo-4 calcium flux | Mas-related G-protein coupled receptor member X1 (Homo sapiens), Q96LB2 | BAM8-22 antagonism; hits give low values | B-score at 10 µM | 310,000 tested, 1.3% active | AID 588676, 2011;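 active means calcium-response B-score plate-corrected more than 3 library SD below zero, starting fluorescence within 5 deviations, no agonist response on first addition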;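 further: peak minus trough fluorescence over baseline after final BAM8-22 challenge near maximal dose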
# Target sequence (Q96LB2 whole entry, looked up): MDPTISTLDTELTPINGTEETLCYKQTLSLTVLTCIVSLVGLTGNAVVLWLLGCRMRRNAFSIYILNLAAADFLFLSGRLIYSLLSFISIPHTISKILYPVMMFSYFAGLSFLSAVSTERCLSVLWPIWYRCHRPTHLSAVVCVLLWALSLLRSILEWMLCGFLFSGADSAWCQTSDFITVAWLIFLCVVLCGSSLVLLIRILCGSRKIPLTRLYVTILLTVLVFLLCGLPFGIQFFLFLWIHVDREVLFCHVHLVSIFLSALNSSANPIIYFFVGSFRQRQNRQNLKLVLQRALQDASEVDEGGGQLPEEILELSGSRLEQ
# RGS4 block: RGS4 inhibitors, primary screen, cell-based, HEK293 M3R inducible RGS4, calcium flux. B-score at 10 µM. Fluo-4 calcium flux; hits give high values; triggered by carbachol at its EC20. 310,000 tested, 0.45% active. Regulator of G-protein signaling 4 (Homo sapiens), P49798;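 active means B-score, a plate-corrected calcium signal, over three deviations above library mean, with baseline fluorescence within five deviations of library mean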;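 further: RGS4 expression induced by doxycycline in cells with stable M3 receptor; B-score is computed from the integrated fluorescence ratio over baseline after carbachol; higher B-score means a larger calcium signal and so more RGS4 inhibition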
# Target sequence (P49798 whole entry, looked up): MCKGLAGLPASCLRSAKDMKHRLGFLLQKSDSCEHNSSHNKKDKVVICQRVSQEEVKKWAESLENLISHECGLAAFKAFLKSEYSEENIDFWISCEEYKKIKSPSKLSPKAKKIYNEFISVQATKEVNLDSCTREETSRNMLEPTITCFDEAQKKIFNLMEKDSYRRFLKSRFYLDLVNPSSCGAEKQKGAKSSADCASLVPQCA
# MrgX1 allo act: positive allosteric modulators of MrgX1, primary screen, HEK293 cells, Fluo-4 calcium flux | B-score at 10 µM | FDSS; hits give high values | Mas-related G-protein coupled receptor member X1 (Homo sapiens), Q96LB2 | 310,000 tested, 0.63% active;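 active means plate-corrected calcium response at least 3 library SD above typical, normal starting fluorescence, not activating the receptor alone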;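 further: compound read alongside a low EC10 to EC30 dose of BAM8-22 agonist; peak minus trough fluorescence over baseline measured at the second addition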
# MrgX1 ag: agonists of human MrgX1 receptor, primary screen, HEK293 cells, Fluo-4 calcium flux | AID 588627, 2011 | 310,000 tested, 0.44% active | Mas-related G-protein coupled receptor member X1 (Homo sapiens), Q96LB2 | Fluo-4 calcium fluorescence, agonist mode; hits give high values | B-score at 10 µM;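 active means calcium response B-score plate-corrected fluorescence ratio at least 3 library SD, with starting fluorescence B-score inside 5 SD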
#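 System: HEK293 cells stably expressing human MrgX1 receptor; Dosing: test compound in the initial addition of three; Schedule: overnight plating, then 30 min 37 °C plus 30 min room-temperature dye loading; Detection: kinetic calcium dye fluorescence, Fluo-4 NW; Controls: per-plate positive and negative controls for Z′ factor.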
# RGS4 act: RGS4 potentiators or activators, primary screen, cell-based, HEK293 M3R inducible RGS4, calcium flux; B-score at 10 µM; AID 463111, 2010; carbachol calcium flux Fluo4; hits give low values; 310,000 tested, 0.92% active;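 active means B-score of the integrated calcium signal more than 4 SD below the library mean, with starting fluorescence not abnormally high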;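 further: negative B-score means reduced calcium response which marks RGS4 activation or potentiation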
#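 Assay system: Inducible-RGS4 HEK293 cells carrying M3 receptor | Schedule: Compound preincubation 20 min at room temperature before agonist | Signal: Kinetic calcium fluorescence imaging with Fluo4-AM dye, 2 µM | Read-out basis: B score from integrated fluorescence ratio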
# MrgX1 antag conf: MrgX1 receptor antagonists, duplicate retest, confirmation, HEK293 cells, Fluo-4 calcium flux; shares compounds with MrgX1 antag; BAM8-22 calcium flux; hits give low values; remaining BAM8-22 calcium response % of control (hits give low values), % at 10 µM; 2,300 tested, 19% active; AID 602420, 2012;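 active means remaining agonist calcium response no higher than 100% minus 3 SD of agonist-only control wells, with starting fluorescence near control levels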;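 further: agonist BAM8-22 given at a near maximal EC90 to ECmax level; peak minus minimum fluorescence divided by baseline after agonist addition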
# HEK293 Ca flux: nonspecific calcium signal in parental HEK293, confirmation, counter-screen for MrgX1 antagonist project, parental HEK293 cells, Fluo-4 calcium flux | shares compounds with MrgX1 antag | Fluo-4 calcium fluorescence, FDSS | fluorescence ratio F(max-min)/F0 at 10 µM | 4,000 tested, 2% active | AID 624111, 2012;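 active means duplicate-averaged calcium fluorescence ratio at least three times the standard deviation of buffer wells, a nonspecific response in parental cells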
# HEK293 Ca counter: calcium response in parental HEK293 cells, primary screen, counter-screen for MrgX1 allosteric activator project, cell-based, Fluo-4 calcium flux, duplicate; shares compounds with MrgX1 antag; Fluo-4 fluorescence ratio; hits give high values; fluorescence ratio F(max-min)/F0 at 10 µM; 4,000 tested, 0.4% active; AID 624114, 2012;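 active means calcium fluorescence ratio, averaged over duplicates, at least 3 SD of the buffer-well ratio, meaning a nonspecific response in receptor-free cells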;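 further: untransfected parental HEK293 lacking MrgX1 used as counterscreen for MrgX1 allosteric activators; fluorescence change taken during the second addition on a kinetic imager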
# HEK293 Ca cntr2: calcium response in parental HEK293 cells, primary screen, counter-screen for MrgX1 agonist project, cell-based, Fluo-4 calcium flux, duplicate, agonist mode; shares compounds with MrgX1 antag; Fluo-4 calcium fluorescence (FDSS); hits give high values; fluorescence ratio F(max-min)/F0 at 10 µM; 4,000 tested, 8.7% active; AID 624115, 2012;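 active means calcium fluorescence ratio at least three times the spread of buffer wells, meaning a non-specific response in parental cells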
# Numbers stand for hits; 0 = inactive; - = no result shown.
SMILES,MrgX1 antag,RGS4 block,MrgX1 allo act,MrgX1 ag,RGS4 act,MrgX1 antag conf,HEK293 Ca flux,HEK293 Ca counter,HEK293 Ca cntr2
Cc1nn2c3c(cnc2c1-c1ccccc1)C(=O)CC(c1ccco1)C3 (configuration not stated),0,0,0,0,0,-,-,-,-
Cc1ccc2oc(-c3cccc(N)c3)nc2c1,-6.2,0,0,0,0,0,0,0,0
CC(C)CCNC(=O)C(c1ccco1)N(CCCO)C(=O)Cn1nnc(-c2ccc(F)cc2)n1 (configuration not stated),0,0,0,0,0,-,-,-,-
CSc1cccc(NC(=O)CC2Oc3ccccc3NC2=O)c1 (configuration not stated),0,0,0,0,0,-,-,-,-
Cc1ccc(CN2C(=O)C3CCCN3c3ccc(C#N)cc32)cc1 (configuration not stated),0,0,0,0,0,-,-,-,-
Cc1nc2ccc(NC(=O)Cc3ccc4c(c3)OCCO4)cc2s1,-6.8,0,0,0,0,0,0,0,0
CC(=O)c1cccc(OCc2cc(C(=O)N3CCSCC3)no2)c1,-9,0,0,0,0,0,0,0,0
CC(C)CN(C)Cc1c(C(=O)N2CCc3ccccc3C2)nc2ccc(Cl)cn12,0,0,0,0,0,-,-,-,-
CCOC(=O)N1CCC(NC(=O)CN(C)S(=O)(=O)c2cc3c(cc2Cl)NC(=O)CO3)CC1,-5.2,0,0,0,0,0,0,0,0
CC(C)CC(=O)Nc1ccccc1N1CCOCC1,-4.6,0,0,0,0,0,0,48,0
Cn1cc(S(=O)(=O)CC(=O)Nc2ccc(Br)cc2)c2ccccc21,-6.1,0,0,0,0,0,0,0,0
CC(C)Cc1ccc(C(C)C(=O)Nc2nccs2)cc1 (configuration not stated),-4.7,0,0,0,0,72%,0,0,0
Cc1ccc2c(c1)NC(=O)C(CC(=O)Nc1ccc(Br)c(C)c1)O2 (configuration not stated),0,0,0,0,0,-,-,-,-
NC1=NC(c2ccccc2Cl)n2c(nc3ccccc32)N1 (configuration not stated),-8.6,0,0,0,0,0,0,0,0
CC(C)c1[nH]nc2c1C(c1cccnc1)C(C#N)=C(N)O2 (configuration not stated),0,0,0,0,0,-,-,-,-
Cc1ccc(C(=O)NNC(=O)CSc2nnc(C3CC3)n2C)cc1,0,0,0,0,0,-,-,-,-
CC(=O)c1sc(-c2ccc(Cl)cc2)cc1N,0,0,0,0,0,-,-,-,-
COc1cccc(OCCNC(=O)CSc2ccc(C(F)(F)F)cc2[N+](=O)[O-])c1,0,0,0,0,0,-,-,-,-
CC(Sc1nccn1C)C(=O)Nc1ccccc1 (configuration not stated),0,0,0,0,0,-,-,-,-
CC1CCCC(NC(=O)c2cccc(S(=O)(=O)N3CCN(c4ccccc4)CC3)c2)C1C (configuration not stated),-9.2,0,0,0,0,0,0,0,0
N#Cc1c(NC(=O)c2cnccn2)sc2c1CCCC2,0,0,0,0,0,-,-,-,-
Cc1cc(C)cc(-n2ncc3c2CCCC3NC(=O)CN2CCCCC2=O)c1 (configuration not stated),-8.32,0,0,0,0,0,0,0,0
CCCc1nnc(SCc2ccc(OCC)cc2)n1N,-4.5,0,0,0,0,0,0,0,0
Cc1ccc(C)c(CN2C(=O)C3CCCN3c3ccc(C#N)cc32)c1 (configuration not stated),-5.6,0,0,0,0,0,0,0,0
CN1C(=O)CC(N2CCN(CC(N)=O)CC2)C1=O (configuration not stated),-5.6,0,0,0,0,0,0,0,0
SMILES,MrgX1 antag,RGS4 block,MrgX1 allo act,MrgX1 ag,RGS4 act,MrgX1 antag conf,HEK293 Ca flux,HEK293 Ca counter,HEK293 Ca cntr2
CCCCOCCCNc1ncnc2c1[nH]c1ccccc12,-13.9,0,0,0,0,26.2%,0,0,0
CCOc1ccccc1N(CC(=O)OC)S(C)(=O)=O,-6.2,0,0,0,0,0,0,0,0
COc1ccc(NC(=O)CSc2nc(=O)n(CCN(C)C)c3c2CCCC3)cc1OC,-5.62,0,0,0,0,0,0,0,0
CN(C)CCNC(=O)c1sc2nc(-c3ccccc3)cc(C(F)(F)F)c2c1N,-7.7,0,0,0,0,0,0,0,0
CC(=O)c1c(O)cc(=O)oc1-c1ccc(C)cc1,0,0,0,0,0,-,-,-,-
O=C(Nc1ccccc1)N1CCCC(c2nc(-c3ccc(F)cc3)no2)C1 (configuration not stated),0,0,0,0,0,-,-,-,-
CCC(C)c1ccc(NC(=O)c2ccco2)cc1 (configuration not stated),0,0,0,0,0,-,-,-,-
COc1ccc(C(=O)Nc2nc(C)c(C(=O)N(C)C)s2)cc1OC,-8.7,0,0,0,0,0,0,0,0
CCOC(=O)c1ccc(NS(=O)(=O)c2cc3c4c(c2)CCN4C(=O)CC3)cc1,0,0,0,0,0,-,-,-,-
CCOC(=O)/C(C#N)=C/c1cn(CCOc2ccc(OC)cc2)c2ccccc12,0,0,0,0,0,-,-,-,-

# Source: PubChem BioAssay (Johns Hopkins Ion Channel Center)
